Laboratory results reported in ChEMBL document CHEMBL4017517, “Small Molecule Inhibitors Simultaneously Targeting Cancer Metabolism and Epigenetics: Discovery of Novel Nicotinamide Phosphoribosyltransferase (NAMPT) and Histone Deacetylase (HDAC) Dual Inhibitors” (J Med Chem, 2017).
Calls of active or inactive are those of the source. No cut-off for these calls is given here.

Tests used:
HCT-116 [1] = assay: cells; type: functional, cell-based; settings: Homo sapiens, HCT-116, 72 h
HepG2 = assay: cells; type: functional, cell-based; settings: Homo sapiens, HepG2, 72 h
[2] = molecular target: T1, Protein deacetylase HDAC6 (Homo sapiens, UniProt Q9UBN7); assay: Inhibition of human recombinant HDAC6 expressed in Baculovirus infected Sf9 cells using Ac-Leu-Gly-Lys(Ac)-AMC as substrate preincubated for 5 mins followed by substrate addition measured after 30 mins by fluorescence assay
T1 sequence (Q9UBN7 whole entry): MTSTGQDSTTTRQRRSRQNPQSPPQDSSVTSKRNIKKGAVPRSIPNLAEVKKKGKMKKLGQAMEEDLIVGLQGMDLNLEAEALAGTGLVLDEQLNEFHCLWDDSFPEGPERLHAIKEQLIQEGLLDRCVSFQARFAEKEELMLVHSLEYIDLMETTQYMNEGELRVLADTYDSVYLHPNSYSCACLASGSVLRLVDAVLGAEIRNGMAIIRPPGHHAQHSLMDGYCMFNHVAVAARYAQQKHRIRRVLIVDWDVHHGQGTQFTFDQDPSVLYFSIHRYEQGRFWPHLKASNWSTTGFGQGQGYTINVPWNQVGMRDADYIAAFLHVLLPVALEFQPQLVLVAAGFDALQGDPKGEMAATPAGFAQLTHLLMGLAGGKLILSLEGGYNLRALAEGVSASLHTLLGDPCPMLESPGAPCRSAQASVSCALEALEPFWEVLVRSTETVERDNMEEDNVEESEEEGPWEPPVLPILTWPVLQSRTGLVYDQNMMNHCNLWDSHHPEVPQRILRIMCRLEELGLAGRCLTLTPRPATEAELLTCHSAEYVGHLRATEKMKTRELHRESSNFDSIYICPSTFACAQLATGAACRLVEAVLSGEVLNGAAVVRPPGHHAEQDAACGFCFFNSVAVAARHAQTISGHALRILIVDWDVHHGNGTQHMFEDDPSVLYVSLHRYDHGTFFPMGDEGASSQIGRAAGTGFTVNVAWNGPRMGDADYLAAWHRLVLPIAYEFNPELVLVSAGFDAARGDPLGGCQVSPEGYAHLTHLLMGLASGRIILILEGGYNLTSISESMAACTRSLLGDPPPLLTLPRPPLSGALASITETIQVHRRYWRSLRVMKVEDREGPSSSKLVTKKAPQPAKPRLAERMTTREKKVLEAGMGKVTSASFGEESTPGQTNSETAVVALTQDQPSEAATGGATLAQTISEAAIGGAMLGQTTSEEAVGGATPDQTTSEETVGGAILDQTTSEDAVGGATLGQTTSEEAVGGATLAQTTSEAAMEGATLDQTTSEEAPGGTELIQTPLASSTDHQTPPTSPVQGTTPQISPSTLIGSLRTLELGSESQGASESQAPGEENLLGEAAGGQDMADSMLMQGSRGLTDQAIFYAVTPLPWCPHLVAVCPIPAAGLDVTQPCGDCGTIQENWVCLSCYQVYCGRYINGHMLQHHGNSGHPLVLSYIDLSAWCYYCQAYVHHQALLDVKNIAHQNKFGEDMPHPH

[3] = molecular target: Histone deacetylase 3/NCoR1 (Homo sapiens, UniProt O15379); assay: Inhibition of human recombinant HDAC3/GST tagged NCOR1 (397 to 503 residues) expressed in insect cells using Ac-Leu-Gly-Lys(Ac)-AMC as substrate preincubated for 5 mins followed by substrate addition measured after 30 mins by fluorescence assay
Sequence of Histone deacetylase 3/NCoR1 (O15379 whole entry, the tested form may be a part): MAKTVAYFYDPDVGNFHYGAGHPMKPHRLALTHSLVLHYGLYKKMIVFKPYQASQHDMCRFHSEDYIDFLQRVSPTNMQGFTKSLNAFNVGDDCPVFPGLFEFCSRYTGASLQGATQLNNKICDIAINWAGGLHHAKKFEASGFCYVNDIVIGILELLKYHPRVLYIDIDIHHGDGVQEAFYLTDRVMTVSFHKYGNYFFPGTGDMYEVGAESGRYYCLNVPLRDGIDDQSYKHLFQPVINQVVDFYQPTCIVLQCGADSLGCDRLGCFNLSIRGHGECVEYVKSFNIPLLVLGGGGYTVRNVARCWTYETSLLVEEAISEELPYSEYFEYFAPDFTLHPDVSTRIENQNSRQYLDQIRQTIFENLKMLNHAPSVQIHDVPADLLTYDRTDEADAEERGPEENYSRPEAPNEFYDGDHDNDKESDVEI
Sequence of Histone deacetylase 3/NCoR1 (O75376 whole entry, further chain, the tested form may be a part): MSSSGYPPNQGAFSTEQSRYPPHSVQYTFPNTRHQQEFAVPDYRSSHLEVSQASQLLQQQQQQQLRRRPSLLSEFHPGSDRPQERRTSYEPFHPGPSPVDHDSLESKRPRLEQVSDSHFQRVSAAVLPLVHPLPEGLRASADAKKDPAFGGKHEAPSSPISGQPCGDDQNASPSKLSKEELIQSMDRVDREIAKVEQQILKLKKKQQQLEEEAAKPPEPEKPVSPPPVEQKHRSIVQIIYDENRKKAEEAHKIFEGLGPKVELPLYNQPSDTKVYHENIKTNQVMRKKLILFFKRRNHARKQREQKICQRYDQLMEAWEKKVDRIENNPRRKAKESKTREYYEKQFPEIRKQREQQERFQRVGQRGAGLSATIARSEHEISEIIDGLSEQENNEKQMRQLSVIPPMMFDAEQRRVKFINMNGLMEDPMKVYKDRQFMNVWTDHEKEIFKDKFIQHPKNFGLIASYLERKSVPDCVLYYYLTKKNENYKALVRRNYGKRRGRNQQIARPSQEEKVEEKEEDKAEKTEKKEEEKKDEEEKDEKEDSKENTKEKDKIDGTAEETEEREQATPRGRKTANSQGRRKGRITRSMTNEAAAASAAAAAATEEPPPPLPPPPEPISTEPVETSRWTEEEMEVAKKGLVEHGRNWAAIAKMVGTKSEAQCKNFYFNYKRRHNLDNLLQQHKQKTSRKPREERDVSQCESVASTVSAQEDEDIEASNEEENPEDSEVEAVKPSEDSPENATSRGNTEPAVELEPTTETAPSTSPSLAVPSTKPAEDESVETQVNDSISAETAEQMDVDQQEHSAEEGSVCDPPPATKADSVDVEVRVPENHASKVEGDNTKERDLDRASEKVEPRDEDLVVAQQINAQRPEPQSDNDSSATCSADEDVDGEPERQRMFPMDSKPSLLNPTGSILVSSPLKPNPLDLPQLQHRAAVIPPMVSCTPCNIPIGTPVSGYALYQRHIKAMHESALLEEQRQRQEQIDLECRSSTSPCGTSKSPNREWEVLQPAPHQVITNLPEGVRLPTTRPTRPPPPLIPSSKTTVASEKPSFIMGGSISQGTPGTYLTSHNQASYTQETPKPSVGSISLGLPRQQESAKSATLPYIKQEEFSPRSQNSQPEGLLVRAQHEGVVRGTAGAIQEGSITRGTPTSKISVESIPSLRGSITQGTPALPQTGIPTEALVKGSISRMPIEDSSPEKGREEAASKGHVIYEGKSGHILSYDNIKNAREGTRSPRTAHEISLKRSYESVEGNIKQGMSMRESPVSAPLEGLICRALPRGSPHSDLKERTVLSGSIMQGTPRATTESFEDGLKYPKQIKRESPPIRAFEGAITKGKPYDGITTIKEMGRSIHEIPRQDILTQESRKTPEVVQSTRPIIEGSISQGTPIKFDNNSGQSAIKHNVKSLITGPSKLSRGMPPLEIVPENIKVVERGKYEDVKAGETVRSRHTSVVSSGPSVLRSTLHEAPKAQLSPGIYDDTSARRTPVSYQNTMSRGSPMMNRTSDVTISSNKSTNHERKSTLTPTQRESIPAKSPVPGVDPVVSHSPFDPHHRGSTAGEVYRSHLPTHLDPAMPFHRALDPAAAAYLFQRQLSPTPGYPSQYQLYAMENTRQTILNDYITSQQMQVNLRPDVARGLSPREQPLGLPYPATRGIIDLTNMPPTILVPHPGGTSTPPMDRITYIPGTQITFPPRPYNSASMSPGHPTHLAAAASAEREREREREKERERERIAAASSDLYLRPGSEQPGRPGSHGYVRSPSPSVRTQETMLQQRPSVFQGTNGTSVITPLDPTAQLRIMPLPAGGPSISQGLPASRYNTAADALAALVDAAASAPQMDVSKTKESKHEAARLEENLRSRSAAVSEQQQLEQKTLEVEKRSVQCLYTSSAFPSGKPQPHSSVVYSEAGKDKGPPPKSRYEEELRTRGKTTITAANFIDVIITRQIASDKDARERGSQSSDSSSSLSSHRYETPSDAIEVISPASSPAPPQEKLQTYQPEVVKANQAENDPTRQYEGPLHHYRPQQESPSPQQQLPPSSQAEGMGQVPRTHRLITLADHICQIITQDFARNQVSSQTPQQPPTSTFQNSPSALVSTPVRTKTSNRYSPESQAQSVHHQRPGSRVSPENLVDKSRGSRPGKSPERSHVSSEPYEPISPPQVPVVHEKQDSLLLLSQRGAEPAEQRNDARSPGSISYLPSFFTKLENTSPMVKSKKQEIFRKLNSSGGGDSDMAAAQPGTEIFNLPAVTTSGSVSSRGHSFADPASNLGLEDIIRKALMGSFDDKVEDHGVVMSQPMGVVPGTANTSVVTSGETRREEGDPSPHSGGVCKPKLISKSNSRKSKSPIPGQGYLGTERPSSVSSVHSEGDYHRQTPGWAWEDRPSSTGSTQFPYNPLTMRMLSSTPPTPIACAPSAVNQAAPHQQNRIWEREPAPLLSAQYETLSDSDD

HCT-116 [4] = assay: Induction of apoptosis in human HCT116 cells assessed as necrotic cells at 5 uM after 72 hrs by Annexin V-FITC/propidium iodide staining-based flow cytometric analysis (reference value: 1.25%); type: functional
In short: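 HCT116 cells seeded at 5×10^5 cells/mL in six-well plates, treated at 5 μM for 72 h alongside vehicle. Cells trypsinized, washed twice in cold PBS, and resuspended in 1× binding buffer. Stained with annexin V-FITC 15 min at room temperature, then PI 15 min in dark, then flow cytometry.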

HCT-116 [5] = assay: Induction of apoptosis in human HCT116 cells assessed as early apoptotic cells at 5 uM after 72 hrs in presence of autophagy inhibitor wortmannin by Annexin V-FITC/propidium iodide staining-based flow cytometric analysis (reference value: 7.82%); type: functional
HCT-116 [6] = assay: Induction of apoptosis in human HCT116 cells assessed as necrotic cells at 5 uM after 72 hrs in presence of autophagy inhibitor wortmannin by Annexin V-FITC/propidium iodide staining-based flow cytometric analysis (reference value: 1.25%); type: functional
HCT-116 [7] = assay: Induction of autophagy in human HCT116 cells assessed as increase in LC3-2 level at 5 uM after 24 hrs by Western blot analysis; type: functional, cell-based
In short: (§1)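 HCT116 cells exposed to 5 μM for 24, 48 and 72 h; DMSO control. Lysed in RIPA on ice, cleared 12000 × g. 30 μg protein per lane on SDS-PAGE, transferred to PVDF, blocked in 5% BSA. Probed overnight at 4 °C for LC3-II and P-62, then secondary antibody 1.5 h. Infrared imaging detection with quantification.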

HCT-116 [8] = assay: Induction of autophagy in human HCT116 cells assessed as increase in LC3-2 level at 5 uM after 48 to 72 hrs by Western blot analysis; type: functional, cell-based
In short: as §1

HCT-116 [9] = assay: Induction of autophagy in human HCT116 cells assessed as decrease in P-62 level at 5 uM after 24 to 72 hrs by Western blot analysis; type: functional, cell-based
In short: as §1

HCT-116 [10] = assay: Cell cycle arrest in human HCT116 cells assessed as accumulation at G2 phase at 1 uM after 48 hrs by propidium iodide staining based flow cytometry (reference value: 5%); type: functional
Homo sapiens = species: Homo sapiens; assay: Inhibition of HDAC in human HCT116 cells assessed as increase in acetylated histone H4 level after 24 hrs by Western blot analysis; type: cell-based
In short: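 HCT116 cells treated at 1 and 5 μM for 24 h; DMSO-volume control. PBS-washed, RIPA-lysed on ice 30 min, centrifuged 12000 × g 15 min at 4 °C. 30 μg protein separated by SDS-PAGE, blotted to PVDF, blocked 5% BSA 2 h. Incubated with acetyl-histone H3 or H4 primary antibody overnight at 4 °C, then secondary antibody; infrared imaging.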

HCT-116 [11] = assay: animal or person; type: functional, Homo sapiens; settings: Mus musculus, HCT-116, ip, read-out: TGI
[12] = Terminal half life in Sprague-Dawley rat at 2 mg/kg, ip; type: ADME, organism-based; settings: in vivo, read-out: beta t1/2 (converted)
In short: (§2)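 Sprague-Dawley rats given a single ip dose of 2 mg/kg. Plasma concentration–time profile used to derive terminal half-life, Cmax, plasma clearance and Vss.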

[13] = Cmax in Sprague-Dawley rat at 2 mg/kg, ip; type: ADME, organism-based; design: dose 2 mg/kg, route intraperitoneal; settings: in vivo
In short: as §2

[14] = Plasma clearance in Sprague-Dawley rat at 2 mg/kg, ip; type: ADME, organism-based
In short: as §2

[15] = molecular target: Nicotinamide phosphoribosyltransferase (Homo sapiens, UniProt P43490); settings: 10 uM
Sequence of Nicotinamide phosphoribosyltransferase (P43490 whole entry, looked up): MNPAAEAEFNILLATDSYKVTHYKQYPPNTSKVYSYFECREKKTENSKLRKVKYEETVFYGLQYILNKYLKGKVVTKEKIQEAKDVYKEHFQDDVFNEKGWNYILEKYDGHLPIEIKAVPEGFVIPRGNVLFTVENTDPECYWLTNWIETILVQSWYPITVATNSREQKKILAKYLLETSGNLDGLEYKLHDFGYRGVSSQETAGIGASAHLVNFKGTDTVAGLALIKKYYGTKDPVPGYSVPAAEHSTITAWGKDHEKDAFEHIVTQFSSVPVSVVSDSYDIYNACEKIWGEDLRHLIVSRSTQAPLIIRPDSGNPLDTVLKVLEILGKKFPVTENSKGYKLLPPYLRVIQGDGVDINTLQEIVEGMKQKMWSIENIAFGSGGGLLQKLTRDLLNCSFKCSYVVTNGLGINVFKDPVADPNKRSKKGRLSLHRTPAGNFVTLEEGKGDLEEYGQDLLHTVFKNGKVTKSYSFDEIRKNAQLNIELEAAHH

## Nc1ccccc1NC(=O)c1ccc(Cn2cc(-c3ccc(C(=O)NCc4cccnc4)cc3)nn2)cc1
HCT-116 [1]
  IC50: 2.4 µM
HepG2
  IC50: 4.5 µM
[2]
  IC50: > 100 µM
[3]
  IC50: 1.87 µM
HCT-116 [4]
  Activity: 2.43%
HCT-116 [5]
  Activity: 12.46%
HCT-116 [6]
  Activity: 2.19%
HCT-116 [7]
  Activity: Active
HCT-116 [8]
  Activity: inactive
HCT-116 [9]
  Activity: Active
HCT-116 [10]
  Activity: 19%
Homo sapiens
  inhibition: Active
HCT-116 [11]
  inhibition in vivo at 25 mg/kg: 69%
[12]
  half-life: 1.8 h
[13]
  Cmax: 0.745 µg/mL
[14]
  CL/F: 6.17 L/h/kg
[15]
  ΔTm: 1.58 °C
